Measurements: ChEMBL document CHEMBL4020840, “Synthesis and Biological Evaluation of Selenium-Containing 4-Anilinoquinazoline Derivatives as Novel Antimitotic Agents” (J Med Chem, 2018)
Activity calls are given as the source filed them. The calls are words filed in the database; no cut-off is given here.

Legend:
A549 [1] = experiment: Antitumor activity against human A549 cells xenografted in Balb/c mouse assessed as tumor growth inhibition at 2.5 mg/kg, ip treated once in 2 days for 10 days relative to control; format: functional; details: read-out: TGI
Outline: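 Male BALB/c nude mice, 5 weeks old, 18−20 g. Right flank injected sc with 0.1 mL of 1 × 10⁷ cells/mL log-phase A549 in FBS-free DMEM. At ~100 mm³, randomised into groups of 5 and dosed ip every 2 days; vehicle controls got equal volume. Tumour volume (0.5 × length × width²) and body weight recorded every 2 days.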

A549 [2] = experiment: Antimigratory activity against human A549 cells assessed as suppression of wound healing at 4 nM after 24 hrs by phase contrast microscopic method; format: functional, cell-based
Outline: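 Scratch wound assay: A549 plated at 5 × 10⁴ cells/dish and grown 24 h before scraping with a 10 μL tip. Medium then swapped to serum-free DMEM containing compound (4 nM) for 24 h. After a PBS wash, wound images taken at 0 and 24 h; at least three independent experiments.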

Sus scrofa [3] = species on record: Sus scrofa; experiment: Inhibition of porcine brain tubulin polymerization at 7.5 uM measured every 60 secs for 90 mins by DAPI staining based fluorescence assay relative to control
Outline: (§1)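 Purified tubulin was tested in a kit assay. Final buffer: 80 mM PIPES sesquisodium (pH 6.9), 2.0 mM MgCl₂, 0.5 mM EGTA, 1 mM GTP, 10.2% glycerol. Compound (0.1–10 μM) was prewarmed at 37 °C for 1 min before tubulin was added. DAPI reporter fluorescence (ex 340 / em 410 nm) was read every 60 s for 90 min. Area under the curve gave percent inhibition versus control and the IC50.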

MCF7 = experiment: Antiproliferative activity against human MCF7 cells after 48 hrs by MTT assay; format: functional, cell-based; details: MCF7, 48 h
Outline: (§2)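 MTT assay: log-phase cells plated at 5 × 10³/well for 24 h, then exposed to a range of test concentrations for 48 h. MTT (5 mg/mL) added for 4 h, formazan dissolved in DMSO, absorbance read at 570 nm. IC50 is the concentration giving 50% growth inhibition, from dose-response curves; at least three independent experiments, mean ± SE.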

[4] = Growth inhibition of human HepG2/DOX cells after 48 hrs by MTT assay; format: functional, cell-based; outline: as §2
HCT-116 = experiment: Growth inhibition of human HCT116 cells after 48 hrs by MTT assay; format: functional, cell-based; details: HCT-116, 48 h; outline: as §2
HeLa = experiment: Antiproliferative activity against human HeLa cells after 48 hrs by MTT assay; format: functional, cell-based; outline: as §2
MGC-803 = experiment: Antiproliferative activity against human MGC803 cells after 48 hrs by MTT assay; format: functional, cell-based; details: MGC-803, 48 h; outline: as §2
[5] = Selectivity index, ratio of IC50 for human BJ cells to IC50 for human A549 cells; format: functional
Outline: (§3)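 MTT assay in normal cells and A549: seeding at 5 × 10³ cells/well for 24 h, 48 h compound exposure, then 5 mg/mL MTT for 4 h, DMSO solubilisation and absorbance at 570 nm. IC50 values came from dose–response curves of at least three independent experiments. Selectivity ratio = IC50 in normal cells / IC50 in A549.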

A549/CDDP = experiment: Growth inhibition of human A549/CDDP cells after 48 hrs by MTT assay; format: functional, cell-based; outline: as §2
L02 = experiment: Antiproliferative activity against human LO2 cells after 48 hrs by MTT assay; format: cell-based; details: L02, 48 h; outline: as §2
[6] = (§4) Inhibition of porcine brain tubulin polymerization measured every 60 secs for 90 mins by DAPI staining based fluorescence assay; set-up: species or system Sus scrofa; outline: as §1
BJ = experiment: Antiproliferative activity against human BJ cells after 48 hrs by MTT assay; format: cell-based; outline: as §2
[7] = Selectivity index, ratio of IC50 for human LO2 cells to IC50 for human A549 cells; format: functional; outline: as §3
[8] = Antiproliferative activity against HLF after 48 hrs by MTT assay; format: cell-based; details: Homo sapiens; outline: as §2
MDA-MB-231 = experiment: Growth inhibition of human MDA-MB-231 cells after 48 hrs by MTT assay; format: functional, cell-based; details: MDA-MB-231, 48 h; outline: as §2
[9] = Resistance factor, ratio of IC50 for human A549/CDDP cells to IC50 for human A549 cells; format: functional
Outline: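 MTT assay: log-phase cells were seeded at 5 × 10³/well for 24 h, then exposed to a concentration series for 48 h. MTT (5 mg/mL) was added for 4 h, formazan was dissolved in DMSO, and A570 was read. IC50 values came from dose–response curves of at least three independent experiments. Resistance factor = IC50 in the resistant line / IC50 in the parental sensitive line.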

A549 [10] = experiment: Growth inhibition of human A549 cells after 48 hrs by MTT assay; format: functional, cell-based; details: A549, 48 h
RKO = experiment: Growth inhibition of human RKO cells after 48 hrs by MTT assay; format: functional, cell-based; outline: as §2
[11] = Selectivity index, ratio of IC50 for HLF to IC50 for human A549 cells; outline: as §3
LoVo = experiment: Growth inhibition of human LoVo cells after 48 hrs by MTT assay; format: functional, cell-based; outline: as §2
HepG2 = experiment: Growth inhibition of human HepG2 cells after 48 hrs by MTT assay; format: functional, cell-based; details: HepG2, 48 h; outline: as §2
Sus scrofa [12] = species on record: Sus scrofa; experiment: as §4; outline: as §1
A549 [13] = experiment: Cell cycle arrest in human A549 cells assessed as accumulation at G2/M phase up to 24 hrs by propidium iodide staining based flow cytometry; format: functional
Outline: (§5)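 A549 seeded in six-well plates at 3 × 10⁵ cells/well and treated for 12 or 24 h; vehicle 0.01% DMSO. Cells fixed overnight in ice-cold 70% ethanol, treated with RNase A at 37 °C for 30 min, then stained with PI at 4 °C for 30 min. About 10 000 events acquired by flow cytometry at 488 nm; three experiments.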

A549 [14] = experiment: Induction of apoptosis in human A549 cells assessed as late apoptotic cells at 4 nM after 24 hrs by Annexin V-FITC/propidium iodide staining based flow cytometry (reference value: 0.08%); format: functional
A549 [15] = experiment: Cell cycle arrest in human A549 cells assessed as accumulation at G2/M phase at 4 nM after 24 hrs by propidium iodide staining based flow cytometry (reference value: 10.13%); format: functional; outline: as §5
A549 [16] = experiment: Induction of apoptosis in human A549 cells assessed as late apoptotic cells at 4 nM after 48 hrs by Annexin V-FITC/propidium iodide staining based flow cytometry (reference value: 0.03%); format: functional
A549 [17] = experiment: Induction of apoptosis in human A549 cells assessed as early apoptotic cells at 2 nM after 24 hrs by Annexin V-FITC/propidium iodide staining based flow cytometry (reference value: 0.98%); format: functional
A549 [18] = experiment: Induction of apoptosis in human A549 cells assessed as early apoptotic cells at 4 nM after 48 hrs by Annexin V-FITC/propidium iodide staining based flow cytometry (reference value: 1.48%); format: functional
A549 [19] = experiment: Induction of apoptosis in human A549 cells assessed as necrotic cells at 4 nM after 24 hrs by Annexin V-FITC/propidium iodide staining based flow cytometry (reference value: 0.10%); format: functional
A549 [20] = experiment: Induction of apoptosis in human A549 cells assessed as late apoptotic cells at 2 nM after 24 hrs by Annexin V-FITC/propidium iodide staining based flow cytometry (reference value: 0.08%); format: functional
A549 [21] = experiment: Cell cycle arrest in human A549 cells assessed as accumulation at G2/M phase at 4 nM after 12 hrs by propidium iodide staining based flow cytometry (reference value: 10.13%); format: functional; outline: as §5
A549 [22] = experiment: Induction of apoptosis in human A549 cells assessed as necrotic cells at 2 nM after 24 hrs by Annexin V-FITC/propidium iodide staining based flow cytometry (reference value: 0.10%); format: functional
A549 [23] = experiment: Induction of apoptosis in human A549 cells assessed as early apoptotic cells at 4 nM after 24 hrs by Annexin V-FITC/propidium iodide staining based flow cytometry (reference value: 0.98%); format: functional
A549 [24] = experiment: Induction of apoptosis in human A549 cells assessed as late apoptotic cells at 2 nM after 48 hrs by Annexin V-FITC/propidium iodide staining based flow cytometry (reference value: 0.03%); format: functional
A549 [25] = experiment: Induction of apoptosis in human A549 cells assessed as live cells at 4 nM after 48 hrs by Annexin V-FITC/propidium iodide staining based flow cytometry (reference value: 98.49%); format: functional
A549 [26] = experiment: Induction of apoptosis in human A549 cells assessed as necrotic cells at 4 nM after 48 hrs by Annexin V-FITC/propidium iodide staining based flow cytometry relative to control; format: functional
A549 [27] = experiment: Induction of apoptosis in human A549 cells assessed as live cells at 2 nM after 24 hrs by Annexin V-FITC/propidium iodide staining based flow cytometry (reference value: 98.84%); format: functional
A549 [28] = experiment: Induction of apoptosis in human A549 cells assessed as live cells at 2 nM after 48 hrs by Annexin V-FITC/propidium iodide staining based flow cytometry (reference value: 98.49%); format: functional
A549 [29] = experiment: Induction of apoptosis in human A549 cells assessed as live cells at 4 nM after 24 hrs by Annexin V-FITC/propidium iodide staining based flow cytometry (reference value: 98.84%); format: functional
A549 [30] = experiment: Induction of apoptosis in human A549 cells assessed as necrotic cells at 2 nM after 48 hrs by Annexin V-FITC/propidium iodide staining based flow cytometry relative to control; format: functional
A549 [31] = experiment: Induction of apoptosis in human A549 cells assessed as early apoptotic cells at 2 nM after 48 hrs by Annexin V-FITC/propidium iodide staining based flow cytometry (reference value: 1.48%); format: functional

Structure (SMILES): C[Se]c1ccc(N(C)c2nc(C)nc3ccccc23)cc1F [listing 1 of 3 here]
- inhibition in vivo at 2.5 mg/kg (A549 [1]): 77.2%

Structure (SMILES): COc1ccc(N(C)c2nc(C)nc3ccccc23)cc1
- Activity (A549 [2]): Active
- inhibition (Sus scrofa [3]): 77.6%

Structure (SMILES): COc1ccc(N(C)c2nc(C)nc3ccccc23)cc1 [VERUBULIN]
- IC50 (MCF7): 11 nM
- IC50 [4]: 11 nM
- IC50 (HCT-116): 4 nM
- IC50 (HeLa): 5 nM
- IC50 (MGC-803): 8 nM
- Ratio IC50 [5]: 7.5
- IC50 (A549/CDDP): 9 nM
- IC50 (L02): 13 nM
- IC50 [6]: 2740 nM
- IC50 (BJ): 15 nM
- Ratio IC50 [7]: 6.5
- IC50 [8]: 18 nM
- IC50 (MDA-MB-231): 8 nM
- Ratio IC50 [9]: 3
- IC50 (A549 [10]): 3 nM
- IC50 (RKO): 3 nM
- Ratio IC50 [11]: 9
- IC50 (LoVo): 8 nM
- IC50 (HepG2): 5 nM

Structure (SMILES): C[Se]c1ccc(N(C)c2nc(C)nc3ccccc23)cc1F [listing 2 of 3 here]
- Activity (A549 [2]): Active
- inhibition (Sus scrofa [12]): Dose-dependent effect
- inhibition (Sus scrofa [3]): 90.5%
- Activity (A549 [13]): Dose-dependent effect

Structure (SMILES): C[Se]c1ccc(N(C)c2nc(C)nc3ccccc23)cc1F [listing 3 of 3 here]
- IC50 (MCF7): 9 nM
- Activity (A549 [14]): 1.97%
- IC50 [4]: 5 nM
- Activity (A549 [15]): 79.71%
- IC50 (HCT-116): 6 nM
- Activity (A549 [16]): 25.29%
- Activity (A549 [17]): 10.96%
- Activity (A549 [18]): 27.52%
- IC50 (HeLa): 5 nM
- Activity (A549 [19]): 0.78%
- IC50 (MGC-803): 7 nM
- Ratio IC50 [5]: 9.5
- IC50 (A549/CDDP): 11 nM
- IC50 (L02): 16 nM
- Activity (A549 [20]): 2.46%
- IC50 [6]: 1270 nM
- Activity (A549 [21]): 60.89%
- IC50 (BJ): 19 nM
- Activity (A549 [22]): 1.52%
- Ratio IC50 [7]: 8
- IC50 [8]: 19 nM
- Activity (A549 [23]): 36.98%
- IC50 (MDA-MB-231): 5 nM
- Activity (A549 [24]): 16.6%
- Activity (A549 [25]): 34.36%
- Ratio IC50 [9]: 3.67
- Activity (A549 [26]): 12.82%
- IC50 (A549 [10]): 2 nM
- IC50 (RKO): 7 nM
- Activity (A549 [27]): 85.06%
- Ratio IC50 [11]: 9.5
- Activity (A549 [28]): 63.84%
- Activity (A549 [29]): 60.27%
- Activity (A549 [30]): 7.34%
- IC50 (LoVo): 9 nM
- Activity (A549 [31]): 12.22%
- IC50 (HepG2): 4 nM
